Reference: ChEMBL document CHEMBL5325511, “Discovery of N-(4-(Aminomethyl)phenyl)-5-methylpyrimidin-2-amine Derivatives as Potent and Selective JAK2 Inhibitors” (ACS Med Chem Lett, 2023)

Assays:
BaF3 [1] = assay: Induction of apoptosis in mouse BaF3 cells harbouring JAK2 V617F mutant assessed as early apoptotic cells at 20 nM incubated for 24 hrs by Annexin V / propidium iodide staining based flow cytometry analysis (reference value: 14.4 %); format: functional
Procedure, shortened: (§1)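 Ba/F3 JAK2V617F cells exposed to compound at 20, 40, 80, 160 and 320 nM, then analysed for apoptosis by flow cytometry. Significance vs control by Dunnett's t test.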

BaF3 [2] = assay: Induction of cell cycle arrest in mouse BaF3 cells harbouring JAK2 […] mutant assessed as accumulation of cells at G0/G1 phase at 4 nM incubated for 24 hrs by propidium iodide staining based flow cytometry analysis (reference value: 56.85 %); format: functional
[3] = Half life in Sprague-Dawley rat at 5 mg/kg, po measured upto 24 hrs by LC-MS/MS analysis; format: ADME, organism-based; conditions: in vivo, po, 5 mg/kg, 24 h
Procedure, shortened: (§2)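 Sprague–Dawley rats, n = 5, dosed at 5 mg/kg as a solution in 2% ethanol and 1% Tween 80, pH 5.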

[4] = molecular target: Tyrosine-protein kinase JAK2 (Homo sapiens, UniProt O60674, V617F); assay: Inhibition of JAK2 V617F mutant in human SET2 cells; format: cell-based
Tyrosine-protein kinase JAK2 (Homo sapiens, UniProt O60674, V617F), sequence (O60674 whole entry V617F): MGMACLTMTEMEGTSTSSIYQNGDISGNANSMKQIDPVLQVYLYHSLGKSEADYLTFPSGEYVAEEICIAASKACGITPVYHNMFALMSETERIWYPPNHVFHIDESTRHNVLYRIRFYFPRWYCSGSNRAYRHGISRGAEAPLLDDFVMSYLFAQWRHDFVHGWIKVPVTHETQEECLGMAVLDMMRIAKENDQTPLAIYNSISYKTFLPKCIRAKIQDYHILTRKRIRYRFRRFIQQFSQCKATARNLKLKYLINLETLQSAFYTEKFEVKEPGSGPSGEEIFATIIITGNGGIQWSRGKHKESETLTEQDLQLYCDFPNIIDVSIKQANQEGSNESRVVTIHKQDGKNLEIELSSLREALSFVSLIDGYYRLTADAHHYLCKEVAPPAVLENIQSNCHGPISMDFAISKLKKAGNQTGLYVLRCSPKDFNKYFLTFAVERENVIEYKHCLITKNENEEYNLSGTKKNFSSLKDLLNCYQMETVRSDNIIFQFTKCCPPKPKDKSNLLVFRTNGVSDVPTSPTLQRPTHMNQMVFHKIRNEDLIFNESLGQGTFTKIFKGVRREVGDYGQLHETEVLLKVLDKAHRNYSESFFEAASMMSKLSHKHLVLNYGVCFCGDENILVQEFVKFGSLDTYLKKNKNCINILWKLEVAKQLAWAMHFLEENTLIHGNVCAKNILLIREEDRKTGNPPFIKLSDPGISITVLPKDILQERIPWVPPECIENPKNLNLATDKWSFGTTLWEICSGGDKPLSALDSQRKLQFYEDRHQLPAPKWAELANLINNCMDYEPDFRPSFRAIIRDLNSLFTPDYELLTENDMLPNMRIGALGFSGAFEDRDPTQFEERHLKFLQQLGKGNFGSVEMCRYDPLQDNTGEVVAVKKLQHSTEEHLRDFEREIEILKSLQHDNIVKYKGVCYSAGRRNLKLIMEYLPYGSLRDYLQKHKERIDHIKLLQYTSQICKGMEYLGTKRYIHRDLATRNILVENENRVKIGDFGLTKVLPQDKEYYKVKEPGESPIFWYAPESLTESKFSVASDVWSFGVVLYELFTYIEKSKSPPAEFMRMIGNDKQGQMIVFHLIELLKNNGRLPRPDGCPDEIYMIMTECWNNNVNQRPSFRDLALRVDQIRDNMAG
Procedure, shortened: (§3)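 Cell proliferation assay. IC50 is the concentration that inhibits proliferation by 50%, taken from dose–response curves. Mean ± SEM of at least three independent experiments.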

BaF3 [5] = assay: Induction of apoptosis in mouse BaF3 cells harbouring JAK2 V617F mutant assessed as viable cells at 320 nM incubated for 24 hrs by Annexin V / propidium iodide staining based flow cytometry analysis (reference value: 72.8 %); format: functional; conditions: read-out: Activity; procedure, shortened: as §1
BaF3 [6] = assay: Induction of apoptosis in mouse BaF3 cells harbouring JAK2 V617F mutant assessed as necrotic cells at 40 nM incubated for 24 hrs by Annexin V / propidium iodide staining based flow cytometry analysis (reference value: 0.64 %); format: functional; procedure, shortened: as §1
BaF3 [7] = assay: Induction of cell cycle arrest in mouse BaF3 cells harbouring JAK2 […] mutant assessed as accumulation of cells at G0/G1 phase at 16 nM incubated for 24 hrs by propidium iodide staining based flow cytometry analysis (reference value: 56.85 %); format: functional
BaF3 [8] = assay: Induction of apoptosis in mouse BaF3 cells harbouring JAK2 V617F mutant assessed as late apoptotic cells at 80 nM incubated for 24 hrs by Annexin V / propidium iodide staining based flow cytometry analysis (reference value: 12.2 %); format: functional; procedure, shortened: as §1
BaF3 [9] = assay: Induction of cell cycle arrest in mouse BaF3 cells harbouring JAK2 […] mutant assessed as accumulation of cells at S phase at 2 nM incubated for 24 hrs by propidium iodide staining based flow cytometry analysis (reference value: 33.80 %); format: functional
BaF3 [10] = assay: Induction of apoptosis in mouse BaF3 cells harbouring JAK2 V617F mutant assessed as necrotic cells at 80 nM incubated for 24 hrs by Annexin V / propidium iodide staining based flow cytometry analysis (reference value: 0.64 %); format: functional; procedure, shortened: as §1
BaF3 [11] = assay: Induction of cell cycle arrest in mouse BaF3 cells harbouring JAK2 […] mutant assessed as accumulation of cells at G0/G1 phase at 0.5 nM incubated for 24 hrs by propidium iodide staining based flow cytometry analysis (reference value: 56.85 %); format: functional
[12] = Tmax in Sprague-Dawley rat at 5 mg/kg, po measured upto 24 hrs by LC-MS/MS analysis; format: ADME, organism-based; conditions: in vivo, po, 5 mg/kg, 24 h
Procedure, shortened: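 Sprague–Dawley rats, n = 5 per group, dosed at 5 mg/kg as a solution in 2% ethanol and 1% Tween 80, pH 5.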

BaF3 [13] = assay: Induction of cell cycle arrest in mouse BaF3 cells harbouring JAK2 […] mutant assessed as accumulation of cells at G2/M phase at 8 nM incubated for 24 hrs by propidium iodide staining based flow cytometry analysis (reference value: 9.34 %); format: functional
BaF3 [14] = assay: Induction of apoptosis in mouse BaF3 cells harbouring JAK2 V617F mutant assessed as viable cells at 40 nM incubated for 24 hrs by Annexin V / propidium iodide staining based flow cytometry analysis (reference value: 72.8 %); format: functional; conditions: read-out: Activity; procedure, shortened: as §1
BaF3 [15] = assay: Induction of apoptosis in mouse BaF3 cells harbouring JAK2 V617F mutant assessed as late apoptotic cells at 20 nM incubated for 24 hrs by Annexin V / propidium iodide staining based flow cytometry analysis (reference value: 12.2 %); format: functional; procedure, shortened: as §1
[16] = Clearance in Sprague-Dawley rat at 5 mg/kg, po measured upto 24 hrs by LC-MS/MS analysis; format: ADME, organism-based; conditions: in vivo; procedure, shortened: as §2
BaF3 [17] = assay: Induction of cell cycle arrest in mouse BaF3 cells harbouring JAK2 […] mutant assessed as accumulation of cells at G2/M phase at 2 nM incubated for 24 hrs by propidium iodide staining based flow cytometry analysis (reference value: 9.34 %); format: functional
[18] = Cmax in Sprague-Dawley rat at 5 mg/kg, po measured upto 24 hrs by LC-MS/MS analysis; format: ADME, organism-based; design: dose 5 mg/kg, time < 24 hrs, route po; conditions: in vivo, 24 h; procedure, shortened: as §2
BaF3 [19] = assay: Induction of cell cycle arrest in mouse BaF3 cells harbouring JAK2 […] mutant assessed as accumulation of cells at S phase at 16 nM incubated for 24 hrs by propidium iodide staining based flow cytometry analysis (reference value: 33.80 %); format: functional
BaF3 [20] = assay: Inhibition of JAK2/STAT signaling pathway in mouse BaF3 cells harbouring JAK2 V617F mutant assessed as reduction in STAT3 phosphorylation by Western blot analysis; format: cell-based; conditions: dose 10-1000 nM
Procedure, shortened: (§4)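 Ba/F3 JAK2V617F cells treated with compound at increasing concentrations. Phosphorylation levels of JAK2, STAT3, STAT5 and AKT assessed by Western blot.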

[21] = Selectivity ratio of IC50 for JAK3 (unknown origin) to IC50 for JAK2 (unknown origin)
BaF3 [22] = assay: Induction of apoptosis in mouse BaF3 cells harbouring JAK2 V617F mutant assessed as early apoptotic cells at 40 nM incubated for 24 hrs by Annexin V / propidium iodide staining based flow cytometry analysis (reference value: 14.4 %); format: functional; procedure, shortened: as §1
BaF3 [23] = assay: Induction of apoptosis in mouse BaF3 cells harbouring JAK2 V617F mutant assessed as necrotic cells at 320 nM incubated for 24 hrs by Annexin V / propidium iodide staining based flow cytometry analysis (reference value: 0.64 %); format: functional; procedure, shortened: as §1
BaF3 [24] = assay: Induction of cell cycle arrest in mouse BaF3 cells harbouring JAK2 […] mutant assessed as accumulation of cells at G2/M phase at 0.5 nM incubated for 24 hrs by propidium iodide staining based flow cytometry analysis (reference value: 9.34 %); format: functional
BaF3 [25] = assay: Induction of apoptosis in mouse BaF3 cells harbouring JAK2 V617F mutant assessed as viable cells at 20 nM incubated for 24 hrs by Annexin V / propidium iodide staining based flow cytometry analysis (reference value: 72.8 %); format: functional; conditions: read-out: Activity; procedure, shortened: as §1
BaF3 [26] = assay: Induction of apoptosis in mouse BaF3 cells harbouring JAK2 V617F mutant assessed as viable cells at 160 nM incubated for 24 hrs by Annexin V / propidium iodide staining based flow cytometry analysis (reference value: 72.8 %); format: functional; conditions: read-out: Activity; procedure, shortened: as §1
[27] = molecular target: Tyrosine-protein kinase JAK2 (Mus musculus, UniProt Q62120, V617F); assay: Inhibition of JAK2 V617F mutant in mouse BaF3 cells; format: cell-based; procedure, shortened: as §3
Tyrosine-protein kinase JAK2 (Mus musculus, UniProt Q62120, V617F), sequence (Q62120 as listed by the source V617F): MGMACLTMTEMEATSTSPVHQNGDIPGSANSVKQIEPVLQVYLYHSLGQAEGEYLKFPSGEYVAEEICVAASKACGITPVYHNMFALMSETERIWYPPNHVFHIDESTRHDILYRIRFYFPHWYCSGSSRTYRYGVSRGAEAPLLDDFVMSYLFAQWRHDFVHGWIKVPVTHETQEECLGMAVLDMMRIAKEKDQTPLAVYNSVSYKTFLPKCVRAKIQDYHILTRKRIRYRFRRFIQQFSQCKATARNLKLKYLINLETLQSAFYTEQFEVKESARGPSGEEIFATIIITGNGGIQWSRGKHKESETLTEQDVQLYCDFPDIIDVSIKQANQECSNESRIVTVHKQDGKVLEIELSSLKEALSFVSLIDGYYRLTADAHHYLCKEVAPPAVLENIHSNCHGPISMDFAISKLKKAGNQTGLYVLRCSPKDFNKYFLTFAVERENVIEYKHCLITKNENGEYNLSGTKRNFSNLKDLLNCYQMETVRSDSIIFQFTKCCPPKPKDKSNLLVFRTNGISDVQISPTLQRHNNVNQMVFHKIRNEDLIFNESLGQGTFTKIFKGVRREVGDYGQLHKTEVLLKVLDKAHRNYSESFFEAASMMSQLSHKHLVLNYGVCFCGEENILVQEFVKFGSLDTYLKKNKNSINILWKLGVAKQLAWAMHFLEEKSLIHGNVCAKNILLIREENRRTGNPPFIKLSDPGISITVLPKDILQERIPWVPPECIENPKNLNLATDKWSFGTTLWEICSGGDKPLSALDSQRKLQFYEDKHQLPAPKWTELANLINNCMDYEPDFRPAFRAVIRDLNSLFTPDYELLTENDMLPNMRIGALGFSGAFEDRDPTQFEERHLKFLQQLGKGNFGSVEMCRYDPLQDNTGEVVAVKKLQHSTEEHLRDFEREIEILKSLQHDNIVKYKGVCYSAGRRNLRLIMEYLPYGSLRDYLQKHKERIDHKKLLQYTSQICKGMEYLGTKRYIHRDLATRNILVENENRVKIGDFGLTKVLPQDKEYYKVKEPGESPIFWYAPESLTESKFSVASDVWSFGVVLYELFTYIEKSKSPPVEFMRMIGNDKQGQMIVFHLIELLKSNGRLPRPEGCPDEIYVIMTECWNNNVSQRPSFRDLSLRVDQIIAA

BaF3 [28] = assay: Inhibition of JAK2/STAT signaling pathway in mouse BaF3 cells harbouring JAK2 V617F mutant assessed as reduction in STAT5 phosphorylation by Western blot analysis; format: cell-based; conditions: dose 10-1000 nM; procedure, shortened: as §4

| Structure (SMILES) | Activity (BaF3 [1]) [%] | Activity (BaF3 [2]) [%] | IC50 [4] [µM] | viability at 0.32 µM (BaF3 [5]) [%] | Activity (BaF3 [6]) [%] | Activity (BaF3 [7]) [%] | Activity (BaF3 [8]) [%] | Activity (BaF3 [9]) [%] | Activity (BaF3 [10]) [%] | Activity (BaF3 [11]) [%] | Activity (BaF3 [13]) [%] | viability at 0.04 µM (BaF3 [14]) [%] | Activity (BaF3 [15]) [%] | Activity (BaF3 [17]) [%] | Activity (BaF3 [19]) [%] | Ratio IC50 [21] | Activity (BaF3 [22]) [%] | Activity (BaF3 [23]) [%] | Activity (BaF3 [24]) [%] | viability at 0.02 µM (BaF3 [25]) [%] | further results |
| --- | --- | --- | --- | --- | --- | --- | --- | --- | --- | --- | --- | --- | --- | --- | --- | --- | --- | --- | --- | --- | --- |
| C=CS(=O)(=O)NCc1ccc(Nc2ncc(C)c(-c3cnn(C(C)C)c3)n2)cc1 | 24.7 | 62.95 | 0.0443 | 24.5 | 3.27 | 69.31 | 38.7 | 30.58 | 3.39 | 59.23 | 8.38 | 44.1 | 20 | 8.29 | 20.76 | 54.6 | 26.4 | 4.33 | 9.03 | 53.7 | t1/2 [3]: 5.2 h; Tmax [12]: 1.4 h; CL [16]: 17.7 L/h/kg; Cmax [18]: 0.1214 µg/mL; inhibition (BaF3 [20]): Dose-Dependent Effect; viability at 0.16 µM (BaF3 [26]): 22.9%; IC50 [27]: 0.0253 µM; inhibition (BaF3 [28]): Dose-Dependent Effect |
| Cc1cnc(Nc2ccc3c(c2)CCN(C(=O)/C=C/CN(C)C)C3)nc1-c1cnn(C(C)C)c1 | 18.4 | 57.34 | 0.475 | 14.3 | 0.89 | 59.42 | 25.4 | 27.94 | 2.64 | 55.96 | 8.98 | 61.1 | 12 | 15.52 | 31.63 | 31 | 22.4 | 3.48 | 9.64 | 68.6 | viability at 0.16 µM (BaF3 [26]): 19.4%; IC50 ([27]; baf3): 0.041 µM |
